This passage reports IC12 and IC50 results from ChEMBL document CHEMBL1150057, “Bioactive ergost-5-ene-3 beta, 7 alpha-diol derivatives from Pseudobersama mossambicensis” (J Nat Prod, 1992).

Some results are limits rather than exact numbers.

For test [1], the system named is Saccharomyces cerevisiae. The experiment in a line: DNA damaging activity against RS188N rad DNA repair gene expressing wild type Saccharomyces cerevisiae assessed as drug level required to produce 12 mm zone of inhibition after 48 hrs. In kind it is functional. Summed up: (§1)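 Yeast agar-well diffusion: strain plated on YPD agar (7 mm layer); 6 mm wells cut with cork borer; sample dissolved in DMSO-MeOH (1:1), 100 μl per well. Plates read after 48 h at 30°. IC12 = concentration (μg/ml) giving a 12 mm inhibition zone, taken from dose-response curves by linear regression (log dose as Y, zone size as X).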

The subject of test [2] is Saccharomyces cerevisiae. The experiment in a line: DNA damaging activity against RS322YK rad52 DNA repair gene deficient Saccharomyces cerevisiae mutant assessed as drug level required to produce 12 mm zone of inhibition after 48 hrs. In kind it is functional. Summed up: as §1
A further test concerns P388. Nature of the test: Cytotoxicity against mouse P388 cells. In kind it is functional, cell-based.
Test [3] concerns Saccharomyces cerevisiae. Nature of the test: DNA damaging activity against RS167N rad6 DNA repair gene deficient Saccharomyces cerevisiae mutant assessed as drug level required to produce 12 mm zone of inhibition after 48 hrs. It counts as functional. The method, boiled down: as §1

As for `CC(C)C(O)(CO)CC[C@@H](C)[C@H]1CC[C@H]2[C@@H]3[C@H](O)C=C4C[C@@H](O)CC[C@]4(C)[C@H]3CC[C@]12C` (stereo partly drawn), the figures for the IC12 in the test with Saccharomyces cerevisiae [1] and with Saccharomyces cerevisiae [2] were greater than 100 µg/mL and 1 µg/mL, respectively.

Broadly, the IC50 is the midpoint of a concentration-inhibition curve. High values mean weaker potency, low ones greater potency. For the compound `C=C(CC[C@@H](C)[C@H]1CC[C@H]2[C@@H]3[C@H](O)C=C4C[C@@H](O)CC[C@]4(C)[C@H]3CC[C@]12C)C(C)C`, the IC12 was greater than 1500 µg/mL in the test with Saccharomyces cerevisiae [1], 8 µg/mL with Saccharomyces cerevisiae [2] and 12 µg/mL in the test on Saccharomyces cerevisiae [3]. Moreover, the half-maximal inhibitory concentration (IC50) in the test on P388 came out at 4.3 µM.

`CC(C)C1(CC[C@@H](C)[C@H]2CC[C@H]3[C@@H]4[C@H](O)C=C5C[C@@H](O)CC[C@]5(C)[C@H]4CC[C@]23C)CO1` (stereo partly drawn): the IC12 is greater than 50 µg/mL in the test with Saccharomyces cerevisiae [1], 0.4 µg/mL in the test with Saccharomyces cerevisiae [2] and 6 µg/mL in the test on Saccharomyces cerevisiae [3].

With `CC[C@@]1(O)C(=O)OCc2c1cc1n(c2=O)Cc2cc3ccccc3nc2-1` [CAMPTOTHECIN], the IC12 stood at 0.6 µg/mL in the test on Saccharomyces cerevisiae [2] and 8.7 µg/mL with Saccharomyces cerevisiae [3].

Regarding `COC1=C(N)C(=O)c2nc(-c3nc(C(=O)O)c(C)c(-c4ccc(OC)c(OC)c4O)c3N)ccc2C1=O` [STREPTONIGRIN], the results for the IC12 in the test on Saccharomyces cerevisiae [2] and in the test with Saccharomyces cerevisiae [3] were 0.4 µg/mL and 2.4 µg/mL, respectively.
